{"source": "paper PMC9394215", "about": "(Journal for Immunotherapy of Cancer, 2022)", "key": {"[1]": {"tested_on": "ALK", "details": "ref 59 60; cited from earlier work"}, "[2]": {"target": "T1, Soluble CD73 (Homo sapiens, UniProt P21589)", "T1 sequence (P21589 27-549 limits assumed)": "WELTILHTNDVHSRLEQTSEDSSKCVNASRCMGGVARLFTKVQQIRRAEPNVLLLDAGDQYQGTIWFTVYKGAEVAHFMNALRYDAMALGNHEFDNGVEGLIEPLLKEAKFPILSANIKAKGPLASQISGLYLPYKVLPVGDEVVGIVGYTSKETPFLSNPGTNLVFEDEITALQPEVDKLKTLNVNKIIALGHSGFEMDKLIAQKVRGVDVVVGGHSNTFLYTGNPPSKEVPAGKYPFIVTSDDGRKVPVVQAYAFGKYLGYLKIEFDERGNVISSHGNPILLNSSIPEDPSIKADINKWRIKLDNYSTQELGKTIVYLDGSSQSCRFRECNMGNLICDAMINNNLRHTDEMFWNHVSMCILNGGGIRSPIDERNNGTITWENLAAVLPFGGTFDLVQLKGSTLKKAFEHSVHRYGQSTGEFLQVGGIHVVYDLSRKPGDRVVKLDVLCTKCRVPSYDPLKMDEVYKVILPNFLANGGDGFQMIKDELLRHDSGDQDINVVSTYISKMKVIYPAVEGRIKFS", "experiment": "CD73 assay with [2,8-3H]AMP", "format": "biochemical", "outline": "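A dilution series of test compound was incubated with soluble human CD73 (0.09 µg/mL) and 5.0 µM [2,8-3H]AMP in 25 mM Tris, 140 mM NaCl, 25 mM NaH2PO4, pH 7.4. Incubation ran 25 min at 37°C with shaking. Cold LaCl3/sodium acetate buffer (pH 4.0) precipitated phosphate and unconverted AMP over 30 min on ice. Samples were filtered through GF/B filters and the filtrate collected.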"}, "[3]": {"target": "T2, NPP1 (Homo sapiens, UniProt P22413)", "T2 sequence (P22413 98-925 limits assumed)": "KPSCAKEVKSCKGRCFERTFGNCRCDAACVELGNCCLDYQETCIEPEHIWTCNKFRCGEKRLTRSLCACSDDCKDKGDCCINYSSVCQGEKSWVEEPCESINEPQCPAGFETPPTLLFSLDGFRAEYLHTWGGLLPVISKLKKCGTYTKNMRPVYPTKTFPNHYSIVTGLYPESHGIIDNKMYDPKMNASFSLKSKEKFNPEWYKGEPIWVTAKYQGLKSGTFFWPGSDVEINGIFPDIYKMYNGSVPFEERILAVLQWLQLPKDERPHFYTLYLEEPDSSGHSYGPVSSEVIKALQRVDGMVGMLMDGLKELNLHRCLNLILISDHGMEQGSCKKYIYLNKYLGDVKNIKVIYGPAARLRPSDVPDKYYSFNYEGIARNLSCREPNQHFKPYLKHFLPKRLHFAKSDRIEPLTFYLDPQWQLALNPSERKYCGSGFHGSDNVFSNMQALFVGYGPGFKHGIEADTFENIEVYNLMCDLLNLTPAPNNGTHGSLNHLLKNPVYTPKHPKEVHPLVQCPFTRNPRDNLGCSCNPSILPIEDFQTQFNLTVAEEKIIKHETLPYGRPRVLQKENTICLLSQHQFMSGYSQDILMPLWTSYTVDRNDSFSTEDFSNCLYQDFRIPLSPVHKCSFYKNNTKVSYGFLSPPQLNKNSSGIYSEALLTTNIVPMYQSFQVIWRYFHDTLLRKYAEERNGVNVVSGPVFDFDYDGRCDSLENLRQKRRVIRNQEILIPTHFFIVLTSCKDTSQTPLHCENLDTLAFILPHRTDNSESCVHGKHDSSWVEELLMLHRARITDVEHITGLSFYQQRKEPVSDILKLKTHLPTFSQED", "experiment": "NPP1 assay", "format": "biochemical", "outline": "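Crude soluble NPP1 (800 ng, Sf9-expressed) was incubated with 50 µM test compound, 2% DMSO and 300 µM ATP. Buffer: 10 mM CHES, pH 9.0, 2 mM CaCl2, 1 mM MgCl2; 30 min at 37°C with shaking. The reaction was stopped by 5 min at 90°C, then cooled on ice. Product AMP was quantified by capillary electrophoresis.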"}, "[4]": {"tested_on": "TNBC (MDA-MB-231) cell membrane preparations", "experiment": "Malachite green assay, ATP hydrolysis by TNBC cell membrane preparations", "format": "biochemical, human", "details": "increasing concentrations of ceritinib, 50 µM ATP", "outline": "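Crude membranes came from ~90% confluent MDA-MB-231 or Ma-Mel-65 cells. Cells were homogenised in Tris/EDTA/saccharose/PMSF buffer, pH 7.4, and centrifuged at 1000 g, then 48,000 g for 1 h at 4°C. Pellets were washed and stored at −80°C in 50 mM Tris-HCl, pH 7.4. ATP hydrolysis (50 µM ATP, HEPES/Ca/Mg pH 7.4) was run with increasing test compound concentrations for 15 min at 37°C. Phosphate was read by malachite green (600 nm); triplicates, n=3.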"}, "[5]": {"details": "cited from earlier work"}, "[6]": {"target": "T3, Membrane-bound CD73 (Homo sapiens, UniProt P21589)", "T3 sequence (P21589 27-574)": "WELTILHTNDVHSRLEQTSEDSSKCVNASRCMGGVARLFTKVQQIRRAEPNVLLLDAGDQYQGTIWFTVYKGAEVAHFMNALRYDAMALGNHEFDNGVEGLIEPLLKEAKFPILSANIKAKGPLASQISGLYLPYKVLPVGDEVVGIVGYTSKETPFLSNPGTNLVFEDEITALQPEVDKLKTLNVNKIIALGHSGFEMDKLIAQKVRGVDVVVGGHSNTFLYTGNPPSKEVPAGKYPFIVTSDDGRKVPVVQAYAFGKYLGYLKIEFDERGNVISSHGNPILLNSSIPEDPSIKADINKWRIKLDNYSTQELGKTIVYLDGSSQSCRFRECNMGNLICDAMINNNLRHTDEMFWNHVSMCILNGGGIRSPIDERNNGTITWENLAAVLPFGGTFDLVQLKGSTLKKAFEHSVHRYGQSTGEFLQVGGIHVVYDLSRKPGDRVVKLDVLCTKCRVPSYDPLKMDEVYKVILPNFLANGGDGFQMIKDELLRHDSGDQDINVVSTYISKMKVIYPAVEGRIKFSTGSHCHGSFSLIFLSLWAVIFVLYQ", "experiment": "Membrane-bound CD73 inhibition", "format": "biochemical"}, "[7]": {"details": "cited from earlier work", "remark": "listed apart in the source"}, "[8]": {"details": "read-out: % inhibition at 50 µM"}}, "note": "Where two headings read alike, the source gives them in different places.", "data": [{"smiles": "Cc1cc(Nc2ncc(Cl)c(Nc3ccccc3S(=O)(=O)C(C)C)n2)c(OC(C)C)cc1C1CCNCC1", "note": "[ceritinib, Ceritinib]", "values": [{"measurement": "IC50 value against ALK", "setting": "[1]", "result": "subnanomolar range"}, {"measurement": "IC50", "setting": "[2]", "result": "> 50", "unit": "µM"}, {"measurement": "inhibition at 50 µM", "setting": "[2]; [8]", "result": 33, "unit": "%"}, {"measurement": "IC50", "setting": "[3]", "result": "> 50", "unit": "µM"}, {"measurement": "inhibition at 50 µM", "setting": "[3]; [8]", "result": 8, "unit": "%"}, {"measurement": "ATPase activity of cancer cell membranes", "setting": "[4]", "result": "decreased significantly"}, {"measurement": "pharmacokinetics in mice versus humans", "setting": "[5]", "result": "comparable pharmacokinetics"}, {"measurement": "IC50", "setting": "[6]", "result": "> 50", "unit": "µM"}, {"measurement": "inhibition at 50 µM", "setting": "[6]; [8]", "result": 30, "unit": "%"}, {"measurement": "average concentration in tumor tissue", "setting": "[7]; brain tumor patients, after the 10th applied dose, steady state", "result": 36, "unit": "µM"}, {"measurement": "range of concentration in tumor tissue", "setting": "[7]; brain tumor patients, after the 10th applied dose", "result": "2 to 139", "unit": "µM"}, {"measurement": "average concentration in tumor tissue", "setting": "[7]; brain tumors, steady-state conditions", "result": 36, "unit": "nmol/g"}, {"measurement": "concentration in tumor tissues in some patients", "setting": "[7]", "result": "above 100 µM"}]}]}
